From PubChem BioAssay
V1aR counter – counter-screen for oxytocin receptor agonists: human V1a receptor agonists; P37288; CHO-V1R cells, Fluo-8 calcium fluorescence, agonist mode; 0% DMSO, 100% 3 nM vasopressin; activation, % at 3 µM; 320,000 tested, 0.25% active; AID 2797;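 active means activation above the mean activation of all tested compounds plus 3 SD, per screening run, cut at about 20% in these data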;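 further: signal is peak over basal fluorescence ratio across a 100 second FLIPR read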
OXTR agonist – agonists of human oxytocin receptor; CHO-OTR cells, Fluo-8 calcium fluorescence; normalized: DMSO 0%, oxytocin 100%; 320,000 tested, 0.32% active; AID 2435; activation, % at 3 µM;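 active means activation above the mean of all tested compounds plus 3 SD, cutoff set per screening run, cut at about 20% in these data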;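 further: peak over basal fluorescence ratio from a 100 s FLIPR kinetic read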
CHRM4 PAM – CHRM4 positive allosteric modulation; CHO-K1 hM4/Gqi5, Fluo-8 calcium fluorescence, ACh EC20; 0% = ACh EC20, 100% = maximal ACh; AID 624126; activation, % at 3 µM; 360,000 tested, 0.4% active; P08173;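 active means activation above its plate's cutoff, the mean activation of sample wells plus 3 SD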
Target sequence (P08173 whole entry, looked up): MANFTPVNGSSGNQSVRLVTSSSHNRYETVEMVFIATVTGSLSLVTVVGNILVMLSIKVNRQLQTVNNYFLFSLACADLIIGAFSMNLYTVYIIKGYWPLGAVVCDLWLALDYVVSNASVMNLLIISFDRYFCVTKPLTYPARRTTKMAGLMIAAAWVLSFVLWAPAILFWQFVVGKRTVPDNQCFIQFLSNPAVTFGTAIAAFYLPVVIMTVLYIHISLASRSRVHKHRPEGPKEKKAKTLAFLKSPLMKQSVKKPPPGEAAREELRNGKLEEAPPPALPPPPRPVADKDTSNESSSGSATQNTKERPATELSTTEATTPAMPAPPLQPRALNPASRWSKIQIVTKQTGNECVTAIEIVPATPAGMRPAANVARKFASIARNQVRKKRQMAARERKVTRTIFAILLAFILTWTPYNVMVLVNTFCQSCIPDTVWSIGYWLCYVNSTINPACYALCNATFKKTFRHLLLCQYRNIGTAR
OXTR potentiator – potentiators of human oxytocin receptor | P30559 | CHO-OTR cells, Fluo-8 calcium fluorescence, potentiator mode; 0% = oxytocin EC15, 100% = EC100 | activation, % at 3 µM | 320,000 tested, 0.061% active;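 active means activation above that plate's cutoff, the mean activation of tested compounds plus 3 SD, cut at about 6.6% in these data, passing the limit was not always enough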;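 further: 100% uses oxytocin at 75 nM as the full agonist control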
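Assay system: CHO-OTR cells, human receptor / Also added: oxytocin at about EC15, sub-maximal agonist stimulus / Dosing: single dose, 3.0 µM nominal final compound concentration / Incubation: 6 min pre-incubation, 100 s read / Technique: Fluo-8 calcium dye fluorescence / Read-out: % activation vs EC15 and EC100 oxytocin / Benchmarks: EC15 oxytocin low, 75 nM oxytocin high / Replicates: singlicate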
M4 ag – agonists of human muscarinic M4 receptor (CHRM4); CHO-K1 hM4/Gqi5, Fluo-8 calcium fluorescence; vehicle 0%, full acetylcholine response 100%; activation, % at 3 µM; AID 624127; 360,000 tested, 0.14% active; P08173;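 active means activation above the run mean over all test wells plus 3 SD, cut at about 32% in these data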;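 further: peak over basal fluorescence ratio per well then scaled between controls; 0% = DMSO wells and 100% = acetylcholine at EC100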
M4 antag – CHRM4 antagonism in calcium assay | inhibition, % at 3 µM | 360,000 tested, 0.73% active | CHO-hM4 cells, ACh EC80, Fluo-8 calcium fluorescence | P08173;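 active means inhibition above its plate's cutoff, the mean inhibition of sample wells plus 3 SD, cut at about 27% in these data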;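 further: 0% = acetylcholine EC80 with DMSO and 100% = DMSO without agonist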
Numbers without * were called inactive. Shown are actives, neighbours in structure and some others; about 1.5% of the full set was active somewhere.

Results for O=C(NCCC1=CCCCC1)C(=O)NCCc1ccc(Cl)cc1 ?
V1aR counter: 0.3; OXTR agonist: -0.1; CHRM4 PAM: 9.8; OXTR potentiator: -16.6; M4 ag: 1.9; M4 antag: -8.0

What do the screens show for `Cc1nn2c(SCC(=O)c3cccs3)cc(C(C)(C)C)nc2c1-c1ccccc1`?
V1aR counter: 0.6; OXTR agonist: 0.7; CHRM4 PAM: 6.7; OXTR potentiator: 1.4; M4 ag: 1.0; M4 antag: -2.6

Results for O=C(O)CC(SCC(=O)Nc1ccc(S(=O)(=O)N2CCCC2)cc1)C(=O)O (stereo unspecified) ?
V1aR counter: -0.2; OXTR agonist: -0.3; CHRM4 PAM: 7.1; OXTR potentiator: -21.5; M4 ag: -0.7; M4 antag: -18.5

Results for CN(C(=O)c1ccc(NC(=O)Cc2ccc([N+](=O)[O-])cc2)cc1)C1CCCC1 ?
V1aR counter: 21.4*; OXTR agonist: 21.9*; CHRM4 PAM: 6.2; OXTR potentiator: -12.3; M4 ag: 18.3; M4 antag: -2.7

How did O=C1c2ccccc2C(Nc2cccnc2)N1Cc1ccccc1Cl (stereo unspecified) do in these assays?
V1aR counter: -0.2; OXTR agonist: -1.2; CHRM4 PAM: -10.7; OXTR potentiator: -2.5; M4 ag: 11.6; M4 antag: 3.7

Results for COc1ccc(NS(=O)(=O)c2ccc(-c3coc(C)n3)cc2)cc1 ?
V1aR counter: 6.5; OXTR agonist: 6.6; CHRM4 PAM: 5.3; OXTR potentiator: -24.5; M4 ag: 9.7; M4 antag: 0.5

How did CCOc1ccc(S(=O)(=O)Nc2ccc(C(=O)N3CC(C)OC(C)C3)cc2)cc1 (stereo unspecified) do in these assays?
V1aR counter: 27.3*; OXTR agonist: 34.5*; CHRM4 PAM: -7.2; OXTR potentiator: -18.1; M4 ag: 16.2; M4 antag: 12.1

How did CCC(=O)N(CC)c1nc(-c2ccc(OC)cc2)cs1 do in these assays?
V1aR counter: 1.8; OXTR agonist: 4.8; CHRM4 PAM: -22.3; OXTR potentiator: -6.4; M4 ag: 59.4*; M4 antag: 9.3

What do the screens show for `O=C(c1ccccc1)c1nn(-c2ccccc2)c2nnc(Cc3ccccc3)c(=O)n12`?
V1aR counter: -0.4; OXTR agonist: -1.3; CHRM4 PAM: -7.8; OXTR potentiator: 1.8; M4 ag: -1.9; M4 antag: 6.0

How did COc1ccccc1N1CCN(C(=O)c2cc(S(=O)(=O)N3CCOCC3)ccc2C)CC1 do in these assays?
CHRM4 PAM: 5.4; M4 ag: 5.7; M4 antag: -12.7

What do the screens show for `CC(=O)NCCCNC(=S)NCCCN(Cc1ccc(Cl)cc1)c1ccc(Br)cn1`?
CHRM4 PAM: -5.0; M4 ag: 10.4; M4 antag: 1.3

How did CN(C(=O)c1ccc(NC(=O)Cc2ccc(NC(=O)C3CCN(C(=O)C4CC4)CC3)cc2)cc1)C1CCCC1 do in these assays?
CHRM4 PAM: 20.3*; M4 ag: 0.1; M4 antag: -21.0

What do the screens show for `CC(=O)c1ccc(S(=O)c2ccccc2)cc1` (stereo unspecified)?
V1aR counter: -0.1; OXTR agonist: 0.0; CHRM4 PAM: 33.7*; OXTR potentiator: -6.7; M4 ag: 1.8; M4 antag: -3.2

What do the screens show for `COc1ccc2oc(C(=O)NCCc3ccccc3)c(C)c2c1`?
V1aR counter: -1.3; OXTR agonist: -2.5; CHRM4 PAM: 10.7; OXTR potentiator: 4.2; M4 ag: -0.8; M4 antag: -0.6

Results for CCCOc1ccc(OC(=O)c2ccc(Br)o2)cc1 ?
V1aR counter: 64.3*; OXTR agonist: 42.4*; CHRM4 PAM: 11.9; OXTR potentiator: -24.0; M4 ag: 76.1*; M4 antag: 2.8

Results for O=C1c2cccc(O)c2C(=O)c2c(O)cccc21 ?
V1aR counter: 0.1; OXTR agonist: 0.3; OXTR potentiator: -10.5

What do the screens show for `Cc1cccc(N2C(=O)c3cccc4c(N)ccc(c34)C2=O)c1`?
V1aR counter: 139.4*; OXTR agonist: 171.9*; CHRM4 PAM: -18.1; OXTR potentiator: -26.7; M4 ag: 103.8*; M4 antag: 29.2*

What do the screens show for `CCN(CC)c1ccc(/C=C(/C#N)C(=O)NC(C)C)o1`?
V1aR counter: 8.3; OXTR agonist: 12.3; CHRM4 PAM: 4.6; OXTR potentiator: -4.8; M4 ag: 10.2; M4 antag: 7.0
